TRPC4 agonist: activators of mouse TRPC4 channel, primary screen, Fluo4 calcium, HEK293 TRPC4beta/mu-opioid cells | Short transient receptor potential channel 4 (Mus musculus), Q9QUQ5 | Fluo4 calcium fluorescence; stronger effect = higher value | B-score at 10 µM | 310,000 compounds, 0.49% hits | AID 2237, 2010;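 active = B-score above 5 SD of library B-scores, and initial fluorescence ratio not above library mean plus 5 SD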;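 also: positive B-score marks a calcium rise read as TRPC4 activation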
Target sequence (Q9QUQ5 whole entry, looked up): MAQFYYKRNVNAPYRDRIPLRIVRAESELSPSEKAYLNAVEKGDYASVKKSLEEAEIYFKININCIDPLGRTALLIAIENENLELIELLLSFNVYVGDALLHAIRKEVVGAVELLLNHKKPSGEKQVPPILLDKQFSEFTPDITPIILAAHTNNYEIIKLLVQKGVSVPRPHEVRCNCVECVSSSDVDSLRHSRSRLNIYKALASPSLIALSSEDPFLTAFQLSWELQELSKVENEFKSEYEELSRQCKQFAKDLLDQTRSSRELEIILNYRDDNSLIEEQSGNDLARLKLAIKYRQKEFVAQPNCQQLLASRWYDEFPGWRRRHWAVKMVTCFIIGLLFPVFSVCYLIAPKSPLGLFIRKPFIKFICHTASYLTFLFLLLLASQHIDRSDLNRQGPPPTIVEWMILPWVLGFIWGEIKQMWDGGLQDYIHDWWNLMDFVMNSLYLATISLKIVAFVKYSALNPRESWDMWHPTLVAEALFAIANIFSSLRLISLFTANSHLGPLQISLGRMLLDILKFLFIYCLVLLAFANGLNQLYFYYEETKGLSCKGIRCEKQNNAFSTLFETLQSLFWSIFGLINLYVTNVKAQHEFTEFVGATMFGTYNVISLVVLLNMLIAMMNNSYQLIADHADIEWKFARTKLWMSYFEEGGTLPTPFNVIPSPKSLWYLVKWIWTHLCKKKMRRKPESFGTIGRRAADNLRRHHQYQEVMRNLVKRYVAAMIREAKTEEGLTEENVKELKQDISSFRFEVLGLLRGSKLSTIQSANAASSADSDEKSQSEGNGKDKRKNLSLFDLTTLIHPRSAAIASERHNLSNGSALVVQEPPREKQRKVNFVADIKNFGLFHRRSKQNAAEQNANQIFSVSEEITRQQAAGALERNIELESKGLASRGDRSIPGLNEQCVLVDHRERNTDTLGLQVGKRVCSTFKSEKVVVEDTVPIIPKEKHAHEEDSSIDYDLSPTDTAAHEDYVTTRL
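Test system: HEK293 cells stably co-expressing mouse TRPC4beta and mu-opioid receptor | Schedule: Fluo4 dye loading 45 min at room temperature, 110 s recording | Measured by: Kinetic Fluo4 calcium fluorescence, 5 s baseline at 1 Hz | Evaluation: B score of integrated ratio | Controls: Buffer (low) and maximal DAMGO (high)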
TRPC6 activator: mouse TRPC6 channel activators, primary screen, cell-based, HEK293, membrane potential dye; Short transient receptor potential channel 6 (Mus musculus), Q61143; HEK293-TRPC6 membrane potential dye fluorescence; stronger effect = higher value; B-score at 10 µM; 310,000 compounds, 0.13% hits;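 active = B-score of the integrated fluorescence ratio above library mean plus 3 SD, and starting fluorescence ratio within library mean plus 5 SD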;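 also: higher score means more depolarization so channel activation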
TRPC6 inhibitor: mouse TRPC6 channel inhibitors, primary screen, cell-based, HEK293, membrane potential dye | ACh-evoked depolarization; stronger effect = lower value | AID 2553, 2010 | 310,000 compounds, 1.1% hits | Short transient receptor potential channel 6 (Mus musculus), Q61143 | B-score at 10 µM;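 active = B-score under library mean minus 3 SD, initial fluorescence not abnormally high, positive integrated signal ratio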;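 also: B-score derived from integrated fluorescence ratio over the kinetic read; more negative B-score means stronger inhibition of depolarization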
TRPC4 potent: positive allosteric modulators of TRPC4, primary screen, cell-based, mouse TRPC4beta, HEK293 mu-opioid, Fluo-4 calcium | Short transient receptor potential channel 4 (Mus musculus), Q9QUQ5 | DAMGO EC20, Fluo-4 Ca2+ flux; stronger effect = higher value | B-score at 10 µM | 310,000 compounds, 0.42% hits | AID 2227, 2009;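 active = B-score of calcium response area above 5 SD of library B-scores, with initial fluorescence ratio within 5 SD of library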
TRPC4 inh: inhibitors of mouse TRPC4 channel, primary screen, Fluo4 calcium, HEK293 TRPC4beta/mu-opioid cells; DAMGO-evoked Fluo4 calcium flux; stronger effect = lower value; B-score at 10 µM; 300,000 compounds, 0.39% hits;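 active = B-score over 3 SD under the library average, no early fluorescence shift, positive overall ratio signal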
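System: stable TRPC4beta/mu-opioid receptor HEK293 cells; Dosing: single-point compound dosing; Measured by: Fluo4 Ca2+ flux fluorescence; Read-out basis: per-well B score of integrated baseline-normalized Fluo4 ratio.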
TRPC4 spec 2: second check of whether TRPC6 inhibitors also affect mouse TRPC4 | shares compounds with TRPC6 inhibitor | HEK293 TRPC4/MOR, membrane potential dye fluorescence; channel activated by saturating DAMGO dose | inhibition, % at 10 µM | 920 compounds, 42% hits;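 active = compounds whose fluorescence signal differed from control wells by over 3 SD, either direction, in both duplicate plates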
TRPC4 spec: mouse TRPC4 modulation by TRPC6 hits, confirmation, selectivity assay for TRPC6 inhibitor project, cell-based, HEK293 TRPC4/mu-opioid, membrane potential dye. shares compounds with TRPC6 inhibitor. membrane potential fluorescence. activity change, negative = inhibition, % at 10 µM. 920 compounds, 61% hits;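 active = rise or fall in signal beyond 3 SD of buffer-only wells in both replicate plates, either sign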;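 also: integrated kinetic ratio of fluorescence range over baseline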
HEK293 MPD ctr 2-1: nonspecific membrane potential effects, parental HEK293, confirmation, counter-screen for TRPC6 inhibitor project, cell-based, second counter screen; shares compounds with TRPC6 inhibitor; parental HEK293 membrane potential dye fluorescence; maximal acetylcholine challenge after compound addition; signal change vs control, % at 10 µM; 920 compounds, 31% hits;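 active = membrane potential signal moving either way by over 3 SD of the maximum-effect control, in both duplicate plates, meaning non-specific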
HEK293 MPD ctr-1: membrane potential modulation in parental HEK293, confirmation, counter-screen for TRPC6 inhibitor project, cell-based; shares compounds with TRPC6 inhibitor; parental HEK293 membrane potential dye fluorescence; membrane potential signal change, % at 10 µM; 920 compounds, 60% hits;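 active = membrane potential signal shifting up or down by more than 3 SD of buffer-only wells, on both duplicate plates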
HEK293 MPD ctr-2: parental HEK293 membrane potential modulation, confirmation, counter-screen for TRPC6 modulator project, cell-based; membrane potential signal change, % at 10 µM; AID 488924, 2010; 2,400 compounds, 51% hits; membrane potential dye fluorescence; shares compounds with TRPC6 inhibitor;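 active = membrane potential signal moves up or down beyond 5 SD from buffer-only wells, on both duplicate plates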
HEK293 MPD ctr 2-2: second counter-screen for TRPC6 modulators: effect in parental HEK293 cells; membrane potential dye fluorescence; after compound, maximal acetylcholine stimulation; inhibition, % at 10 µM; shares compounds with TRPC6 inhibitor; 2,400 compounds, 14% hits; AID 488926;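 active = membrane potential signal drops by more than 5 SD from the mean control signal, in both duplicate plates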
TRPC4/MOR mod: TRPC4 modulation by TRPC6 hit compounds, confirmation, selectivity assay for TRPC6 modulator project, cell-based, HEK293 TRPC4/mu-opioid, membrane potential dye, mouse | shares compounds with TRPC6 inhibitor | membrane potential fluorescence | percent change from control (negative = decrease, positive = increase), % at 10 µM | 2,400 compounds, 69% hits;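 active = membrane potential signal moved up or down beyond 5 SD of buffer control wells, in both duplicate plates, actives on both sides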
TRPC4/MOR inh 2: mouse TRPC4 off-target activity of TRPC6 modulators, second screen; shares compounds with TRPC6 inhibitor; HEK293 TRPC4/mu-opioid, membrane potential dye fluorescence; stimulated with maximal-effect DAMGO; inhibition, % at 10 µM; 2,400 compounds, 55% hits;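 active = drop in membrane potential signal beyond 5 SD of the control wells in both duplicate plates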;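 also: TRPC4 counter screen for TRPC6 hits run under conditions tuned for TRPC6 not TRPC4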
TRPC6 inh conf: mouse TRPC6 channel inhibitors, confirmation, HEK293 cells, membrane potential dye, duplicate; shares compounds with TRPC6 inhibitor; ACh-evoked depolarization; inhibition, % at 10 µM; 3,300 compounds, 43% hits; AID 488960, 2010;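 active = fluorescence ratio falls more than 5 SD below the full-stimulation control mean, in both duplicate runs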;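 also: integrated fluorescence ratio of peak minus minimum over baseline after agonist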
TRPC6 act conf: mouse TRPC6 channel activators, confirmation, HEK293 cells, membrane potential dye, duplicate; 2,800 compounds, 11% hits; shares compounds with TRPC6 inhibitor; HEK293-TRPC6 membrane potential dye fluorescence, FDSS; activation, % at 10 µM; AID 488961, 2010;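 active = ratio signal rise beyond 5 SD above unstimulated control wells' mean, seen in both duplicate runs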
Of the large screens only hits and unclear results are named; the others gave an inactive call (follow-up assays come after a bar, where shown). The list is not random: actives were taken first. Their share in the collection is about 2.3%.

Oc1ccccc1N=Cc1c(O)ccc2ccccc12	TRPC6 inhibitor -5.27 | HEK293 MPD ctr-2 inactive | HEK293 MPD ctr 2-2 inactive | TRPC4/MOR mod 38.0% | TRPC4/MOR inh 2 inactive | TRPC6 inh conf inactive
CC(CN1c2ccccc2Sc2ccccc21)N(C)C (stereo unspecified)	TRPC6 inhibitor -6.1 | HEK293 MPD ctr-2 inactive | HEK293 MPD ctr 2-2 94% | TRPC4/MOR mod 8.0% | TRPC4/MOR inh 2 32% | TRPC6 inh conf 72% | TRPC6 act conf inactive
CCN(CC)CCN(C(=O)C1=COCCO1)c1nc2cc3c(cc2s1)OCO3	TRPC6 inhibitor -6.84 | TRPC4 spec 2 51.5% | TRPC4 spec -21.6% | HEK293 MPD ctr 2-1 inactive | HEK293 MPD ctr-1 -183.5% | TRPC6 inh conf inactive | TRPC6 act conf inactive
CC(=O)NN1C(=O)/C(=C\c2ccccc2)SC1=S	none
COCc1ccc(CN2CCCC(CO)(Cc3cccc(Cl)c3)C2)o1 (stereo unspecified)	none
CCCCNC(=O)CCC(=O)Nc1ccc2nc(N3CCCCC3)cc(C)c2c1	none
COc1cc(C(=O)Nc2ccc3c(c2)N(C(=O)CCN(C)C)c2ccccc2CC3)cc(OC)c1OC	TRPC6 inhibitor -8.75 | HEK293 MPD ctr-2 inactive | HEK293 MPD ctr 2-2 inactive | TRPC4/MOR mod inactive | TRPC4/MOR inh 2 inactive | TRPC6 inh conf 58.0% | TRPC6 act conf inactive
Cc1cc(Oc2ccc(-c3ccccc3)cc2)nc(N2CCOCC2)n1	none
COC(=O)/C(=C\c1ccc2c(c1)c1ccccc1n2C)NC(=O)c1ccccc1	none

Assay outcomes as filed in PubChem.
